Screens (PubChem)
The list is not random: actives were taken first. Their share in the collection is about 2.7%.
Yeast growth inh = reduces growth of yeast BB579 in restrictive medium. inhibition, % at 10 µM. S. cerevisiae BB579 growth, OD615, 48 h. AID 804. hit rate 0.51% among 140,000;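 active = inhibition above a set limit, 3 SD over the mean compound inhibition, cut at about 44% in these data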
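Material: Saccharomyces cerevisiae DeaD strain BB579, replicative lifespan model yeast; buffer or medium: CSMM-D restrictive synthetic medium containing dextrose (glucose); compound: 10 µM single dose, DMSO 0.25%; timing: 48 h compound exposure at 30 °C after 4 h preincubation; signal: turbidity as optical density at 615 nm; benchmarks: positive control amphotericin B 10 µg/mL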
RAM inhibit = blocks the yeast RAM network | S. cerevisiae dse1pr::URA3 reporter, 5-FOA growth OD615, 2 d; analog-sensitive cbk1-as2 kinase mutant strain | inhibition, % at 50 µM | hit rate 1.8% among 190,000;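 active = inhibition above a set limit, 3 SD over mean compound inhibition, cut at about 8.4% in these data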;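 also: inhibition rescues growth on 5-FOA so higher OD means more RAM inhibition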
Yeast life ext = extends the lifespan of yeast | S. cerevisiae growth with nicotinamide, OD615; deaD strain in restrictive glucose medium | inhibition of the nicotinamide effect, % at 10 µM | hit rate 0.68% among 130,000 | AID 775;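 active = inhibition above a set limit, placed 3 SD over the median of all compounds, cut at about 26% in these data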
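Assay system: engineered S. cerevisiae DeaD replicative-lifespan strain, galactose-grown log-phase cells; Buffer or medium: CSMM-D glucose medium, restrictive; Probe or stimulus: nicotinamide 1.5 mM; Compound: single dose 10 µM compound, 0.25% DMSO; Schedule: 4 h preincubation then 48 h treatment at 30 °C; Technique: OD615 measurement.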
SDO1 yeast rescue = sdo1-depleted yeast growth rescue; S. cerevisiae sdo1-depleted JHY4D growth rescue, OD600 30 h; active compounds read high; pdr5 snq2 efflux-pump mutant strain; z-score at 10 µM; hit rate 0.21% among 140,000;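 active = z-score above 3 at both the 24 hr and the 30 hr optical density reads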
Each line names hits and unclear results; the compound was inactive in the other large screens.

O=C(Oc1ccc(N(Cc2cccs2)C2=NS(=O)(=O)c3ccccc32)cc1)c1ccco1	none (no result: Yeast life ext)
COc1ccccc1NS(=O)(=O)c1ccc(N/N=C/c2c(C)nn(-c3ccccc3)c2N2CCCC2)c([N+](=O)[O-])c1	RAM inhibit 9.6
O=C(Nc1ccc2c(c1)OCO2)C1CCCN1C(=O)NCc1ccccc1 (stereo not drawn)	Yeast life ext 57
CN(C)S(=O)(=O)Oc1ccsc1C(=O)Nc1ccc(Cl)c(Cl)c1	none
O=C(NC(=S)Nc1nc2ccccc2s1)c1ccco1	RAM inhibit 8.8
CN(C)S(=O)(=O)c1ccc(N2CCCC2)c(C(=O)NCc2ccc(Cl)cc2)c1	none
c1ccc(-n2c(-c3ccco3)nnc2-c2ccco2)cc1	Yeast growth inh 47
CSc1ncc(C(=O)O)n1-c1ccc(F)cc1	none
Cc1ccc(Cl)cc1Nc1nc(-c2sc(NC(=O)c3ccccc3)nc2C)cs1	RAM inhibit 9.3
O=C(COc1ccc2ccccc2c1)NC1=NCCS1	none
O=C(CSCc1ccco1)Nc1cc(C(F)(F)F)ccc1N1CCOCC1	RAM inhibit 9.1
COc1ccc(NC(=O)C(C)SCc2ccccc2)cc1OC (stereo not drawn)	none
CCOC(=O)c1sc(NC(=O)CSc2nc(-c3ccco3)cc(C(F)(F)F)n2)c(C(=O)OC)c1C	none
CCCCCCCCCS(=O)(=O)N/N=C/c1cccc([N+](=O)[O-])c1	RAM inhibit 8.7
Cc1ccc(S(=O)(=O)N(CC(=O)Nc2ccccc2C(=O)O)c2ccc(Cl)cc2)cc1	RAM inhibit 8.5 (no result: Yeast growth inh, Yeast life ext, SDO1 yeast rescue)
N#Cc1c(-c2c(Cl)cccc2Cl)noc1/C=C/Nc1ccc(C(=O)O)cc1	RAM inhibit 8.6 (no result: Yeast growth inh, Yeast life ext, SDO1 yeast rescue)
CNS(=O)(=O)c1cc(N(C)S(=O)(=O)c2ccc(C)cc2)c(C)cc1C	RAM inhibit 10 (no result: Yeast growth inh, Yeast life ext, SDO1 yeast rescue)
COc1ccc(OCc2nc3c4cc(OC)c(OC)cc4nc(=S)n3[nH]2)cc1	none
Cc1nnc(SCC(=O)N2CCCC(C(=O)c3ccc(Cl)cc3)C2)o1 (stereo not drawn)	none (no result: Yeast growth inh, Yeast life ext, SDO1 yeast rescue)
CC(C)(C)c1cc(CN2CCN(CCO)CC2)cc(C(C)(C)C)c1O	Yeast life ext 32
CCOc1ccc(NC(=O)c2cc(SC)ccc2Cl)cc1	none
O=C(Nc1ccc(Cl)c([N+](=O)[O-])c1)C(NCCCO)c1ccccc1 (stereo not drawn)	none
Cc1cc(C)c2c(N=NN(C)C)[nH]nc2n1	Yeast growth inh 73
O=C(Nc1ccc2c(c1)OCO2)C1CCCN1C(=O)OCc1ccccc1 (stereo not drawn)	none
CCN1CNC(=S)N(Cc2ccccc2)C1	none
Cc1cc(O)c(/C=N/Nc2ccc(Cl)cc2)c(=O)o1	Yeast growth inh 97
CCCCCN1CSC(=S)N(Cc2ccccc2)C1	Yeast life ext 27
CC1=C(C(=O)Nc2ccccc2C)C(c2cccs2)NC(=S)N1 (stereo not drawn)	none
Cc1ccc(NC(=O)CN2C(=O)N/C(=C/c3ccc(N4CCOCC4)cc3)C2=O)cc1	RAM inhibit 8.8
COc1ccc(C)cc1S(=O)(=O)NCCC1=CCCCC1	none
Cc1ccc[n+](CC(=O)c2cc3ccccc3oc2=O)c1	Yeast life ext 36
Cc1ccccc1NC(=O)OCc1cccnc1Sc1ccc(Cl)cc1	RAM inhibit 9.9
Cc1ccc(C)c(/C=C/C(=O)c2ccccc(=O)c2O)c1	Yeast growth inh 99
CCn1c(CCCOc2ccc(Cl)cc2Cl)nnc1SCC(=O)Nc1cc(F)ccc1C	none
CCOC(=O)c1ccc(N/C=C/C(=O)c2ccc(OC)c(OC)c2)cc1	none
CCOC(=O)CNC(=S)N(Cc1cccs1)C1CCCCC1	none
Cn1c(CCN2CCCCC2)nc2cc(NC(=O)C3CCCCC3)ccc21	none
CCN(CC)Cc1c(O)c(Cl)cc2c(C)c(C)c(=O)oc12	Yeast life ext 88
CCSc1nc(C2CC2)cc(-c2ccco2)c1C#N	RAM inhibit 10
CN(C)c1ccc(/C=C2\CCC/C(=C\c3ccccc3)C2=O)cc1	RAM inhibit 9.0
Cc1ccc(NC(=O)COC(=O)c2ccc(OCc3c(C)noc3C)cc2)cc1S(=O)(=O)N1CCOCC1	RAM inhibit 11
CCOC(=O)c1sc(=S)n(-c2cc(F)ccc2F)c1N	Yeast growth inh 45
CC(=O)Nc1ccc(S(=O)(=O)N2CCN(S(=O)(=O)N3CCCCC3)CC2)cc1	none (no result: Yeast growth inh, Yeast life ext, SDO1 yeast rescue)
COC(=O)C(Cc1ccc(OC(=O)c2ccccc2C)cc1)N1Cc2ccccc2C1=O (stereo not drawn)	RAM inhibit 8.9
